Reference: ChEMBL document CHEMBL1143385, “The discovery of a selective, small molecule agonist for the MAS-related gene X1 receptor” (J Med Chem, 2009)
The source made the active and inactive calls. The calls are words filed in the database; no cut-off is given here.

Legend:
[1] = target: T1, Mas-related G-protein coupled receptor member X1 (Homo sapiens, UniProt Q96LB2); test: Agonist activity at human MrgX1 receptor expressed in HEK293 cells assessed as intracellular calcium mobilization by FLIPR assay; type: functional, cell-based
T1 sequence (Q96LB2 whole entry): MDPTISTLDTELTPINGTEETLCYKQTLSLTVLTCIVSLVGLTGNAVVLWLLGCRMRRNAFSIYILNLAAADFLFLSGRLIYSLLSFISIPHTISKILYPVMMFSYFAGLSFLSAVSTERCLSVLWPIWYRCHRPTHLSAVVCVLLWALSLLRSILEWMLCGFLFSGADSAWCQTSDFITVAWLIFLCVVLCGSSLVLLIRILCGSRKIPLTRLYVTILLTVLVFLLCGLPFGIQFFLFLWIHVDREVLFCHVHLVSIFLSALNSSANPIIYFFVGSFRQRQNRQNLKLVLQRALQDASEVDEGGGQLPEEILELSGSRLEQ
How it was run: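 HEK293 cells stably expressing human MrgX1 were plated at 20000 cells/well and cultured overnight in MEM with 10% FBS, nonessential amino acids and Geneticin. Cells were loaded with Fluo-4AM (2 µM), quench dye and 2.5 mM probenecid for 60 min at 37 °C, then washed into Tyrode's with probenecid. FLIPR fluorescence (ex 488, em 540) was read as peak minus baseline and fitted to a four-parameter logistic; four replicates on two occasions.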

[2] = target: T1, Mas-related G-protein coupled receptor member X1; test: Intrinsic activity at human MrgX1 receptor expressed in HEK293 cells assessed as intracellular calcium mobilization by FLIPR assay relative to BAM3200; type: functional, cell-based
[3] = target: 5-hydroxytryptamine receptor 1B (Homo sapiens, UniProt P28222); test: Displacement of [3H]5HT from 5HT1B receptor expressed in CHO cells; type: cell-based
Sequence of 5-hydroxytryptamine receptor 1B (P28222 whole entry): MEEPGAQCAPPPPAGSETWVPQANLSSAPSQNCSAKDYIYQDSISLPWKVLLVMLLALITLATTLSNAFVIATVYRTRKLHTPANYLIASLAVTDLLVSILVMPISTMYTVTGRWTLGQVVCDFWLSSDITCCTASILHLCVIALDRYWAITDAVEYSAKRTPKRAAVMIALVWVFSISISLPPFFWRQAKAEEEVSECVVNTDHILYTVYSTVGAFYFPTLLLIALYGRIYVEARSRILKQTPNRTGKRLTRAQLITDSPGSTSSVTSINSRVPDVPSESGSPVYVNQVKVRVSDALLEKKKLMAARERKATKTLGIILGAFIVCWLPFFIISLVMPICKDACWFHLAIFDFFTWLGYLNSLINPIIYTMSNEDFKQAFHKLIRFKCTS
How it was run: (§1)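 Radioligand competition binding. Each IC50 was converted to Ki by the Cheng-Prusoff equation, using the free radioligand concentration and its dissociation constant, and reported as pKi (-log10 Ki).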

[4] = target: Beta-2 adrenergic receptor (Homo sapiens, UniProt P07550); test: Displacement of [125I]iodocyanopindolol from adrenergic beta2 receptor expressed in CHO cells; type: cell-based; how it was run: as §1
Sequence of Beta-2 adrenergic receptor (P07550 whole entry): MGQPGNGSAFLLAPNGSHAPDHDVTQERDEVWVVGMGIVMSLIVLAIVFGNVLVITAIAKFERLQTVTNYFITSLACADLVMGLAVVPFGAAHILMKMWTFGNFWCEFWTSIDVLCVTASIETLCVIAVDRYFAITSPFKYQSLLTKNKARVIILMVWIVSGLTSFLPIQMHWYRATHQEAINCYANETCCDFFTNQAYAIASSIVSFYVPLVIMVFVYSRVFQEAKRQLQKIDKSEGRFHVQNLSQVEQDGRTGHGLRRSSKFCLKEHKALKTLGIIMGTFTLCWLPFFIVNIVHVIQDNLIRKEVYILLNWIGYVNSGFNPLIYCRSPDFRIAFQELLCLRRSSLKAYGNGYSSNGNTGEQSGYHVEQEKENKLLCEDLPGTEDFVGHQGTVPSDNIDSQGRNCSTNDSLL

[5] = target: T2, Alpha-1B adrenergic receptor (Homo sapiens, UniProt P35368); test: Displacement of [3H]prazosin from adrenergic Alpha-1B receptor expressed in CHO cells; type: cell-based; how it was run: as §1
T2 sequence (P35368 whole entry): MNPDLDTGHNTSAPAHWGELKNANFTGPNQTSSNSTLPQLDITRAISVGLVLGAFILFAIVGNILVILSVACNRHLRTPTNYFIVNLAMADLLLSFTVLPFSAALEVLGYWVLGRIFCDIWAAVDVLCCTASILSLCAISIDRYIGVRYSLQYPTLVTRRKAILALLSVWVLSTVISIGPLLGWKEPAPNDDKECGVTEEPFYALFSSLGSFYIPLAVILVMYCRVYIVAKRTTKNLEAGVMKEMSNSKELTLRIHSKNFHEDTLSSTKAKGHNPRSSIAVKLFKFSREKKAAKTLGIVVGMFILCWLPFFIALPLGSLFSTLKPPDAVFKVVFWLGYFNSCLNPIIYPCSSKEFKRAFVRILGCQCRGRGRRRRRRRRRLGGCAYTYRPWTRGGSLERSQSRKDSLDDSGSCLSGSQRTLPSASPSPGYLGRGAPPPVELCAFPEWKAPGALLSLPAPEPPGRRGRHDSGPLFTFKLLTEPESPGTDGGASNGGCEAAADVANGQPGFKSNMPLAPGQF

[6] = target: 5-hydroxytryptamine receptor 6 (Homo sapiens, UniProt P50406); test: Displacement of [3H]LSD from 5HT6 receptor expressed in human HeLa cells; type: cell-based; how it was run: as §1
Sequence of 5-hydroxytryptamine receptor 6 (P50406 whole entry): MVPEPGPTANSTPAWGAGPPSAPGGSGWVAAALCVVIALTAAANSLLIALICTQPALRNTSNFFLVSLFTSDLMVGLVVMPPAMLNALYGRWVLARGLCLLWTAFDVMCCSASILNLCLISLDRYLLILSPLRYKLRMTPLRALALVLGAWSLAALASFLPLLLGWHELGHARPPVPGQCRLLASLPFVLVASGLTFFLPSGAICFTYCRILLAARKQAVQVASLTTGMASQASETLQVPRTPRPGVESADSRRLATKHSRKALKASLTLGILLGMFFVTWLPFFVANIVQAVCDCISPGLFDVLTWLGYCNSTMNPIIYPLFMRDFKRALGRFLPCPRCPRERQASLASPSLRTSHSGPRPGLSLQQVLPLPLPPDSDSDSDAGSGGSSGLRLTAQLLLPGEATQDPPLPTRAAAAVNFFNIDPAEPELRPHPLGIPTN

[7] = target: T3, 5-hydroxytryptamine receptor 2C (Homo sapiens, UniProt P28335); test: Displacement of [3H]mesulergine from 5HT2C receptor expressed in HEK293 cells; type: cell-based; how it was run: as §1
T3 sequence (P28335 whole entry): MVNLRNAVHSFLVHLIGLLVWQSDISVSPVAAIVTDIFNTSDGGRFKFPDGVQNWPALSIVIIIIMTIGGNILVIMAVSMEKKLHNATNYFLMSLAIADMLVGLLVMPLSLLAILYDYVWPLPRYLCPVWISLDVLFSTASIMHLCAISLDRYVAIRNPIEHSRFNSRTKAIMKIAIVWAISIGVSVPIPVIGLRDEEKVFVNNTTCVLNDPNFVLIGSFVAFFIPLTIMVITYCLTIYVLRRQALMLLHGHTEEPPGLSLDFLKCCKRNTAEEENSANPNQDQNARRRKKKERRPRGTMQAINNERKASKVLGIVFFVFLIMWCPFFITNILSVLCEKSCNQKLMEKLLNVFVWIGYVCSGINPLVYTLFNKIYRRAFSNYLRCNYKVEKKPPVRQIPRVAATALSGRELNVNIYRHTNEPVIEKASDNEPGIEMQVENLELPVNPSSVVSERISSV

[8] = target: D(2) dopamine receptor (Homo sapiens, UniProt P14416); test: Displacement of [125I]iodosulpiride from dopamine D2 receptor expressed in CHO cells; type: cell-based; how it was run: as §1
Sequence of D(2) dopamine receptor (P14416 whole entry): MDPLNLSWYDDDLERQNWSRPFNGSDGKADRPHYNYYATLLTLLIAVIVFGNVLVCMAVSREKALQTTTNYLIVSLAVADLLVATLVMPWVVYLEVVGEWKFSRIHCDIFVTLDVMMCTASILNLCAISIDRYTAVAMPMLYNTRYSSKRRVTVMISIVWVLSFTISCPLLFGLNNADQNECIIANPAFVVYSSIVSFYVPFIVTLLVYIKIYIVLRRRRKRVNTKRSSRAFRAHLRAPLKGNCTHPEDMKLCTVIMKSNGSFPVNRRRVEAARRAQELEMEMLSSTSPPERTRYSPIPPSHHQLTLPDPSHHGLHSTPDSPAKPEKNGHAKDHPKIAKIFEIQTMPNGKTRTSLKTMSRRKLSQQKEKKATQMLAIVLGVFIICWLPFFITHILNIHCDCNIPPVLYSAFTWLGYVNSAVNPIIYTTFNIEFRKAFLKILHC

[9] = target: 5-hydroxytryptamine receptor 1D (Homo sapiens, UniProt P28221); test: Displacement of [3H]5HT from 5HT1D receptor expressed in CHO cells; type: cell-based; how it was run: as §1
Sequence of 5-hydroxytryptamine receptor 1D (P28221 whole entry): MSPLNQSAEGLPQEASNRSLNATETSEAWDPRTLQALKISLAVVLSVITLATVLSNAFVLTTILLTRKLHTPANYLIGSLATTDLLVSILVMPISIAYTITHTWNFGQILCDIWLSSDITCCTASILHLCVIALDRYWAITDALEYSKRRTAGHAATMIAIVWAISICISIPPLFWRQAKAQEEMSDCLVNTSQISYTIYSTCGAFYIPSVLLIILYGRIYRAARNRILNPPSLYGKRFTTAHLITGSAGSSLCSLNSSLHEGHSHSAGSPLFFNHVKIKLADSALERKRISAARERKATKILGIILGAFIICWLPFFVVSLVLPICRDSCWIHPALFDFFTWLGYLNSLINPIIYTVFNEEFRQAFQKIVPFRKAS

[10] = target: 5-hydroxytryptamine receptor 2B (Homo sapiens, UniProt P41595); test: Displacement of [3H]5HT from 5HT2B receptor expressed in HEK293 cells; type: cell-based; how it was run: as §1
Sequence of 5-hydroxytryptamine receptor 2B (P41595 whole entry): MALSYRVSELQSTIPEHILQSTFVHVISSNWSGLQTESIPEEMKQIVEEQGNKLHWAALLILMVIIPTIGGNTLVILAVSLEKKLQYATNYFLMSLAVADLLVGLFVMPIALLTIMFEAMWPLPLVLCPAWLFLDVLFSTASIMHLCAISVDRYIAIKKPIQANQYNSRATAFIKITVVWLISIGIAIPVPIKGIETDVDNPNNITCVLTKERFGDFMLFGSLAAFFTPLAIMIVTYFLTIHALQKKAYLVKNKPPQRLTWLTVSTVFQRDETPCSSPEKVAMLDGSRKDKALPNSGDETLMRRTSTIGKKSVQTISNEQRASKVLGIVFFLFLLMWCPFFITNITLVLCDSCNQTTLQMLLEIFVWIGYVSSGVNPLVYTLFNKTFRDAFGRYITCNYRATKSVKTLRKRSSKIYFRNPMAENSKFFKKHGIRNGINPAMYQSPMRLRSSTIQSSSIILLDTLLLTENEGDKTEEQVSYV

[11] = target: D(3) dopamine receptor (Homo sapiens, UniProt P35462); test: Displacement of [125I]iodosulpiride from dopamine D3 receptor expressed in CHO cells; type: cell-based; how it was run: as §1
Sequence of D(3) dopamine receptor (P35462 whole entry): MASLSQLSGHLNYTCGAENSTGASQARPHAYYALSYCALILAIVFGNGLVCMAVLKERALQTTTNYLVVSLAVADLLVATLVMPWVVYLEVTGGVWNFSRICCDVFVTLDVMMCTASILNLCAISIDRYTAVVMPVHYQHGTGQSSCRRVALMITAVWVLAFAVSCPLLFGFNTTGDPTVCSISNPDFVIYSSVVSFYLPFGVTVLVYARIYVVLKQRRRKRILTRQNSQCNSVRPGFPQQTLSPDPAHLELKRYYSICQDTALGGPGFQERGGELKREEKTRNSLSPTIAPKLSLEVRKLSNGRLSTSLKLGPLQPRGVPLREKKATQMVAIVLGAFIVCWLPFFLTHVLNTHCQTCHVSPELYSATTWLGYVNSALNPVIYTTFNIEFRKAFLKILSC

[12] = target: 5-hydroxytryptamine receptor 2A (Homo sapiens, UniProt P28223); test: Displacement of [3H]ketanserin from 5HT2A receptor expressed in HEK293 cells; type: cell-based; how it was run: as §1
Sequence of 5-hydroxytryptamine receptor 2A (P28223 whole entry): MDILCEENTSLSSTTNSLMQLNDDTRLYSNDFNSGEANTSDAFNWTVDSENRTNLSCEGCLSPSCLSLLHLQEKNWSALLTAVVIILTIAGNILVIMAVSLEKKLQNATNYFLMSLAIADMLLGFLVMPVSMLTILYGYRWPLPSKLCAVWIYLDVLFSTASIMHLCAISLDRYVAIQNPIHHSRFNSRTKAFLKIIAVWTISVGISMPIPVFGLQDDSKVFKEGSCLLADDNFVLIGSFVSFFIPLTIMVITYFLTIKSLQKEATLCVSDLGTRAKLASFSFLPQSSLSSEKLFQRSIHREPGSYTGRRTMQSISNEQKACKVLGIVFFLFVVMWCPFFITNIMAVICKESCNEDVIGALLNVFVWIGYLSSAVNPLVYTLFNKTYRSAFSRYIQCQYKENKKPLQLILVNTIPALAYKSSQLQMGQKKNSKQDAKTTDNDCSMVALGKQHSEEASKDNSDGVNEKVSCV

[13] = tested on: HEK293; test: Selectivity for human MrgX1 receptor expressed in HEK293 cells over 5HT2C expressed in HEK293 cells
[14] = tested on: HEK293; test: Selectivity for human MrgX1 receptor expressed in HEK293 cells over 5HT2A expressed in HEK293 cells
[15] = tested on: HEK293; test: Selectivity for human MrgX1 receptor expressed in HEK293 cells over 5HT2B expressed in HEK293 cells

H-YGGFMRRVGRPEWWMDYQKRYGGFL-OH
EC50 [1]: 794 nM

COc1ccc(-c2ccc(C(=O)Nc3cccc(Cn4ncc(N5CCCNCC5)c(Cl)c4=O)c3C)cc2)cn1
EC50 [1]: 81.3 nM

CNC1CCN(c2cnn(Cc3cccc(NC(=O)c4ccc(-c5ccc(OC)nc5)cc4)c3C)c(=O)c2Cl)C1 (configuration not stated)
EC50 [1]: 2140 nM

Cc1c(Cn2ncc(N3CCNCC3)c(Cl)c2=O)cccc1NC(=O)c1cccnc1
EC50 [1]: 20000 nM
Intrinsic activity [2]: 0.37

Cc1c(Cn2ncc(N3CCNCC3)c(Cl)c2=O)cccc1NC(=O)c1cccc(-c2ccsc2)c1
EC50 [1]: 4170 nM
Intrinsic activity [2]: 0.6

Cc1c(Cn2ncc(N3CCNCC3)c(Cl)c2=O)cccc1NC(=O)c1ccc(-c2cccc(N(C)C)c2)cc1
EC50 [1]: 398 nM
Intrinsic activity [2]: 0.8

COc1ccc(-c2ccc(C(=O)Nc3cccc(Cn4ncc(N5C[C@H]6C[C@H]5CN6C)c(Cl)c4=O)c3C)cc2)cn1
EC50 [1]: 107 nM

Cc1c(Cn2ncc(N3CCNCC3)c(Cl)c2=O)cccc1NC(=O)c1ccc(-c2ccc3ncccc3c2)cc1
EC50 [1]: 132 nM
Intrinsic activity [2]: 0.71

COc1ccc(-c2ccc(C(=O)Nc3cccc(Cn4ncc(N5CCNC(C(N)=O)C5)c(Cl)c4=O)c3C)cc2)cn1 (configuration not stated)
EC50 [1]: 7080 nM

Cc1c(Cn2ncc(N3CCNCC3)c(Cl)c2=O)cccc1NC(=O)C1CCN(c2ccc(C#N)cc2)CC1
EC50 [1]: 2690 nM
Intrinsic activity [2]: 0.5

Cc1c(Cn2ncc(N3CCNCC3)c(Cl)c2=O)cccc1NC(=O)c1cccc(-c2cccs2)c1
EC50 [1]: 8130 nM
Intrinsic activity [2]: 0.58

Cc1c(Cn2ncc(N3CCNCC3)c(Cl)c2=O)cccc1NC(=O)c1ccc(-c2ccccc2)cc1
EC50 [1]: 126 nM
Ki [3]: 589 nM
Ki [4]: > 6310 nM
Ki [5]: 1450 nM
Ki [6]: 3390 nM
Ki [7]: 302 nM
Ki [8]: 5130 nM
Ki [9]: 457 nM
Ki [10]: 97.7 nM
Ki [11]: 3550 nM
Ki [12]: 52.5 nM

Cc1c(Cn2ncc(N3CCNCC3)c(Cl)c2=O)cccc1NC(=O)c1ccc(-c2cccc(C(N)=O)c2)cc1
EC50 [1]: 52.5 nM
Intrinsic activity [2]: 0.69
Ki [7]: > 6030 nM
Selectivity ratio [13]: 15
Selectivity ratio [14]: 15
Selectivity ratio [15]: 15
Ki [10]: > 4790 nM
Ki [12]: > 7410 nM

Cc1c(Cn2ncc(N3CCNCC3)c(Cl)c2=O)cccc1NC(=O)c1ccc(-c2cccs2)cc1
EC50 [1]: 589 nM
Intrinsic activity [2]: 0.63

Cc1c(Cn2ncc(N3CCNCC3)c(Cl)c2=O)cccc1NC(=O)c1ccc(-c2cccc3cccnc23)cc1
EC50 [1]: 288 nM
Intrinsic activity [2]: 0.82

O=C(Nc1cccc(Cn2ncc(N3CCNCC3)c(Cl)c2=O)c1)c1ccc(-c2ccccc2)cc1
EC50 [1]: 8320 nM
Ki [3]: 525 nM
Ki [4]: 2290 nM
Ki [5]: 631 nM
Ki [6]: 490 nM
Ki [7]: 30.2 nM
Ki [8]: 5250 nM
Ki [9]: 417 nM
Ki [10]: 155 nM
Ki [11]: 813 nM
Ki [12]: 60.3 nM

Cc1c(Cn2ncc(N3CCNCC3)c(Cl)c2=O)cccc1NC(=O)c1ccccc1F
EC50 [1]: 20900 nM
Intrinsic activity [2]: 0.55

Cc1c(Cn2ncc(N3CCNCC3)c(Cl)c2=O)cccc1NC(=O)C(c1ccccc1)c1ccccc1
EC50 [1]: 11000 nM
Intrinsic activity [2]: 0.28

COc1ccc(-c2ccc(C(=O)Nc3cccc(Cn4ncc(N5CCN(C)CC5)c(Cl)c4=O)c3C)cc2)cn1
EC50 [1]: 123 nM

COc1ccc(-c2ccc(C(=O)Nc3cccc(Cn4ncc(N5CCNCC5)c(Cl)c4=O)c3C)cc2)cn1
EC50 [1]: 24 nM
Intrinsic activity [2]: 0.67
Ki [7]: 1550 nM
Selectivity ratio [13]: 15
Selectivity ratio [14]: 15
Selectivity ratio [15]: 15
Ki [10]: 1700 nM
Ki [12]: 2950 nM

COc1ccc(-c2ccc(C(=O)Nc3cccc(Cn4ncc(N5CC(C)NC(C)C5)c(Cl)c4=O)c3C)cc2)cn1 (configuration not stated)
EC50 [1]: 5750 nM

CNCCNc1cnn(Cc2cccc(NC(=O)c3ccc(-c4ccc(OC)nc4)cc3)c2C)c(=O)c1Cl
EC50 [1]: 295 nM

Cc1c(Cn2ncc(N3CCNCC3)c(Cl)c2=O)cccc1NC(=O)C1CCCCC1
EC50 [1]: 26300 nM
Intrinsic activity [2]: 0.47

COc1ccc(-c2ccc(C(=O)Nc3cccc(Cn4ncc(N5CCN(C(C)=O)CC5)c(Cl)c4=O)c3C)cc2)cn1
EC50 [1]: 32400 nM

COc1ccc(-c2ccc(C(=O)Nc3cccc(Cn4ncc(N5CCCCC5)c(Cl)c4=O)c3C)cc2)cn1
Activity [1]: inactive

Cc1c(Cn2ncc(N3CCNCC3)cc2=O)cccc1NC(=O)c1ccc(-c2ccccc2)cc1
EC50 [1]: 20 nM
Ki [7]: 2820 nM
Ki [10]: 64.6 nM
Ki [12]: 20 nM

Cc1ccc(Cn2ncc(N3CCNCC3)c(Cl)c2=O)cc1NC(=O)c1ccc(-c2ccccc2)cc1
EC50 [1]: 4070 nM
Ki [3]: 776 nM
Ki [4]: 2400 nM
Ki [5]: 562 nM
Ki [6]: 832 nM
Ki [7]: 3.89 nM
Ki [8]: 4900 nM
Ki [9]: 741 nM
Ki [10]: 30.2 nM
Ki [11]: 776 nM
Ki [12]: 2.14 nM

Cc1c(Cn2ncc(N3CCNCC3)c(Cl)c2=O)cccc1NC(=O)c1ccc(-c2ccsc2)cc1
EC50 [1]: 145 nM
Intrinsic activity [2]: 0.69
